Drawing on ChEMBL document CHEMBL1153490, “Spiroadamantyl 1,2,4-trioxolane, 1,2,4-trioxane, and 1,2,4-trioxepane pairs: relationship between peroxide bond iron(II) reactivity, heme alkylation efficiency, and antimalarial activity” (Bioorg Med Chem Lett, 2009), this text covers Activity and IC50 for 10 molecules.

≈ marks a conversion by molar mass, not a printed value. Where only a bound is given, the exact number is not on record here.

The nature of assay [1]: Induction of heme alkylation measured within 30 seconds by visible spectrophotometry. Also noted: concentration or dose not given beside the values.
The subject of assay [2] is Plasmodium falciparum (NF54). In words: Antimalarial activity against chloroquine-sensitive Plasmodium falciparum NF54.
Assay [3] concerns Plasmodium falciparum. Nature of the assay: Antimalarial activity against chloroquine-resistant Plasmodium falciparum K1 […]. Type of assay: functional, organism-based.
Assay [4] has as its system Plasmodium berghei. Nature of the assay: Antimalarial activity as reduced parasitaemia after 3 days against Plasmodium berghei infected NMRI mice (Mus musculus) at 100 mg/kg peroral dose. The format is functional. More on the design: scale not given: the % may be the effect or the level left. The following applies: route oral. The method in brief:
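Groups of three P. berghei-infected NMRI mice were dosed orally one day post-infection at 100 mg/kg. Compounds were dissolved or suspended in 3% ethanol and 7% Tween 80.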

In turn, `CC(C)(N)CNC(=O)C[C@H]1CC[C@]2(CC1)OO[C@]1(O2)C2CC3CC(C2)CC1C3` yielded an Activity in assay [1] of 83%.
In turn, `c1ccc([C@H]2CCOC3(OO2)C2CC4CC(C2)CC3C4)cc1` (stereo not given in full) had an Activity in assay [1] of 1%. Moreover, the IC50 in assay [2] is > 1 µg/mL.
As to `c1ccc([C@@H]2OOC3(O2)C2CC4CC(C2)CC3C4)cc1` (stereo not given in full), the values for the concentration for half-maximal inhibition (IC50) in assay [3] and in assay [2] were 0.4 µg/mL (≈ 1.47 µM) and > 1 µg/mL, respectively. Also, the Activity in assay [4] is 25%; in assay [1], 50%.
Taken in the same sequence, the figures for `C1CCC2(CC1)COC1(OO2)C2CC3CC(C2)CC1C3` (stereo not given) were 0.054 µg/mL (≈ 0.194 µM), 0.044 µg/mL (≈ 0.158 µM), 0% and 45%.
For the molecule `C1CC[C@]2(CC1)CCO[C@]1(OO2)C2CC3CC(C2)CC1C3`, the Activity in assay [4] was found to be 0%; in assay [1], 25%. In addition, the IC50 in assay [2] is > 1 µg/mL.
`C[C@]1(c2ccccc2)COC2(OO1)C1CC3CC(C1)CC2C3` (stereo not given in full): the results for the IC50 in assay [3] and in assay [2] were 0.019 µg/mL (≈ 0.0632 µM) and 0.022 µg/mL (≈ 0.0732 µM), respectively. The Activity in assay [4] was determined as 0%.
Turning to `C[C@@H]1CC[C@H]2[C@@H](C)C(=O)O[C@@H]3O[C@@]4(C)CC[C@@H]1[C@]32OO4` [ARTEMISININ], the Activity in assay [4] was 98%. For the same molecule, it took 0.0028 µg/mL (≈ 0.00992 µM) to reach half-maximal inhibition in assay [2] (IC50).
As for `C1CCC2(CC1)OOC1(O2)C2CC3CC(C2)CC1C3` (stereo not given), the Activity in assay [4] is >99.99%; in assay [1], 86%. The IC50 in assay [2] came out at 0.0014 µg/mL (≈ 0.0053 µM).
Turning to `c1ccc([C@H]2COC3(OO2)C2CC4CC(C2)CC3C4)cc1` (stereo not given in full), the IC50 turned out to be 0.0091 µg/mL (≈ 0.0318 µM) in assay [3] and 0.019 µg/mL (≈ 0.0663 µM) in assay [2]. For the same molecule, the results for the Activity in assay [4] and in assay [1] were 96% and 55%, respectively.
The like results for `C[C@@]1(c2ccccc2)OOC2(O1)C1CC3CC(C1)CC2C3` (stereo not given in full) were, in that order, 0.0029 µg/mL (≈ 0.0101 µM), 0.0034 µg/mL (≈ 0.0119 µM), 99% and 67%.
